The values below come from ChEMBL document CHEMBL2010783, “Do plant cyclotides have potential as immunosuppressant peptides?” (J Nat Prod, 2012).

What is called IC50 is the concentration needed to halve the response being measured.

Holding throughout (assay type): functional, cell-based
Test [1] has as its system PBMC. Nature of the test: Induction of apoptosis in human activated PBMC assessed as necrotic cells at 1.6 uM by annexinV/propidium iodide staining-based flow cytometric analysis. Put shortly:
(§1)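 Donor PBMC (10^5) were activated with anti-CD3/CD28 mAbs for 72 h with test agent, medium or controls (camptothecin 30 μg/mL; Triton X-100 0.5%). Readouts were subG1 DNA content by flow cytometry, and annexin V-FITC then propidium iodide staining by flow cytometry. Gates: viable annexin−/PI−; apoptotic annexin+/PI− or +/+; necrotic annexin−/PI+. Three independent experiments, mean ± SEM.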

The subject of test [2] is PBMC. The test can be described thus: Antiproliferative activity against activated human PBMC assessed as decrease in cell division at 1.6 uM after 72 hrs by flow cytometric analysis. Put shortly:
(§2)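 PBMC from healthy adult donors, isolated on a density gradient and cultured in RPMI 1640 with 10% heat-inactivated FCS at 37 °C and 5% CO2. 10^5 cells were stimulated with anti-CD3 (OKT3) and anti-CD28 mAbs for 72 h with test agent or medium. Cells were labelled with CFSE (5 μM, 10 min, 37 °C) and cell division was read by flow cytometry. Three or four independent experiments, mean ± SEM.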
On the technique in general: In flow cytometry, cells or beads pass a laser one at a time.

Test [3] deals with PBMC. Nature of the test: Induction of apoptosis in human activated PBMC assessed as internucleosomal DNA fragmentation at 1.6 uM by annexinV/propidium iodide staining-based flow cytometric analysis. Put shortly:
as §1

Test [4] relates to PBMC. Nature of the test: Antiproliferative activity against activated human PBMC assessed as decrease in cell division after 72 hrs by flow cytometric analysis. Summed up: as §2
Test [5] concerns PBMC. Nature of the test: Induction of apoptosis in human activated PBMC assessed as necrosis at 14 uM by annexinV/propidium iodide staining-based flow cytometric analysis. Put shortly:
as §1

Test [6] deals with PBMC. Nature of the test: Induction of apoptosis in human activated PBMC at 1.8 to 14 uM by annexinV/propidium iodide staining-based flow cytometric analysis. Summed up: as §1
The test system of test [7] is PBMC. Nature of the test: Antiproliferative activity against activated human PBMC assessed as decrease in cell division at 30 ug/ml after 72 hrs by flow cytometric analysis. Put shortly: as §2
Test [8] concerns PBMC. Nature of the test: Induction of apoptosis in human activated PBMC at 30 ug/ml by annexinV/propidium iodide staining-based flow cytometric analysis. Summed up: as §1
Test [9] deals with PBMC. The test can be described thus: Induction of apoptosis in human activated PBMC assessed as necrosis at 30 ug/ml by annexinV/propidium iodide staining-based flow cytometric analysis. Summed up:
as §1

Calls of active or inactive are those of the source. No cut-off for these calls is given here.

As to `CC[C@H](C)[C@H](NC(=O)CN)C(=O)NCC(=O)N[C@@H](C)C(=O)N[C@H](C(=O)N[C@@H](CC(C)C)C(=O)N[C@@H](CCCCN)C(=O)N[C@H](C(=O)N[C@@H](CC(C)C)C(=O)N[C@H](C(=O)N[C@H](C(=O)NCC(=O)N[C@@H](CC(C)C)C(=O)N1CCC[C@H]1C(=O)N[C@@H](C)C(=O)N[C@@H](CC(C)C)C(=O)N[C@H](C(=O)N[C@@H](CO)C(=O)N[C@@H](Cc1c[nH]c2ccccc12)C(=O)N[C@H](C(=O)N[C@@H](CCCCN)C(=O)N[C@@H](CCCNC(=N)N)C(=O)N[C@@H](CCCCN)C(=O)N[C@@H](CCCNC(=N)N)C(=O)N[C@@H](CCC(N)=O)C(=O)N[C@@H](CCC(N)=O)C(N)=O)[C@@H](C)CC)[C@@H](C)CC)[C@@H](C)O)[C@@H](C)O)C(C)C)C(C)C`, the result in [1], in test [2] and in test [3] was Active.

With `CC(C)C[C@@H]1NC(=O)CNC(=O)[C@H](CC(N)=O)NC(=O)[C@H](CCCNC(=N)N)NC(=O)[C@H]([C@@H](C)O)NC(=O)[C@@H]2CSSC[C@@H]3NC(=O)[C@H]([C@@H](C)O)NC(=O)CNC(=O)CNC(=O)[C@H](C(C)C)NC(=O)[C@@H]4CSSC[C@H](NC(=O)[C@H]([C@@H](C)O)NC(=O)[C@H](CSSC[C@H](NC(=O)[C@H](C(C)C)NC(=O)[C@@H]5CCCN5C1=O)C(=O)NCC(=O)N[C@@H](CCC(=O)O)C(=O)N[C@@H]([C@@H](C)O)C(=O)N4)NC(=O)CNC(=O)[C@@H]1CCCN1C(=O)[C@H]([C@@H](C)O)NC(=O)[C@H](CC(N)=O)NC3=O)C(=O)N[C@@H](CO)C(=O)N[C@@H](Cc1c[nH]c3ccccc13)C(=O)N1CCC[C@H]1C(=O)N[C@@H](C(C)C)C(=O)N2` [KALATA B1], the IC50 in test [4] came to 3.9 µM.

In the case of `CC(C)C[C@@H]1NC(=O)CNC(=O)[C@H](CC(N)=O)NC(=O)[C@H](CCCNC(=N)N)NC(=O)[C@H]([C@@H](C)O)NC(=O)[C@H](CS)NC(=O)[C@H](C(C)C)NC(=O)[C@@H]2CCCN2C(=O)[C@H](CCC(=O)O)NC(=O)[C@H](CO)NC(=O)[C@H](CS)NC(=O)[C@H]([C@@H](C)O)NC(=O)[C@H](CS)NC(=O)CNC(=O)[C@@H]2CCCN2C(=O)[C@H]([C@@H](C)O)NC(=O)[C@H](CC(N)=O)NC(=O)[C@H](CS)NC(=O)[C@H]([C@@H](C)O)NC(=O)CNC(=O)CNC(=O)[C@H](C(C)C)NC(=O)[C@H](CS)NC(=O)[C@H]([C@@H](C)O)NC(=O)[C@H](CCC(=O)O)NC(=O)CNC(=O)[C@H](CS)NC(=O)[C@H](C(C)C)NC(=O)[C@@H]2CCCN2C1=O`, the result in test [5] and in test [6] was inactive. In addition, in test [4], the Activity entry was “Dose-dependent effect”.

In the case of `CC[C@@]1(O)C(=O)OCc2c1cc1n(c2=O)Cc2cc3ccccc3nc2-1`, the result in [7], in test [8] and in test [9] was Active.
